These results are taken from ChEMBL document CHEMBL1828560, “Design, synthesis and biological study of pinacolyl boronate-substituted stilbenes as novel lipogenic inhibitors” (Bioorg Med Chem Lett, 2011).

The test system of data set [1] is HepG2. Briefly: Cytotoxicity against human HepG2 cells. The data set is classed as cell-based.
In data set [2] the test system is FaO. In words: Inhibition of cholesterol biosynthesis in rat FaO cells at 20 uM after 12 hrs by deuterium enrichment-GC/MS method in presence of 100 nM insulin. The data set is classed as functional, cell-based. A digest of the protocol: (§1)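 Rat hepatoma FAO cells, maintained in DMEM with 10% FBS, treated at 20μM for 12 hours with 100 nM insulin. Cells cultured in DMEM containing 10% 2H2O for 18 hours; deuterium incorporation into palmitate or cholesterol measured by GC/MS to give synthesis rate. Averages of three independent samples vs DMSO.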

Data set [3] relates to FaO. In words: Inhibition of lipogenesis in rat FaO cells assessed as decrease in synthesis rate of palmitate at 20 uM after 12 hrs by deuterium enrichment-GC/MS method in presence of 100 nM insulin. The data set is classed as functional, cell-based. The gist of the method: as §1
Data set [4] has as its system HepG2. Briefly: Inhibition of FAS gene expression in human HepG2 cells at 30 uM after 6 hrs by quantitative RT-PCR. The data set is classed as functional, cell-based. A digest of the protocol:
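HepG2 cells grown at 37°C, 5% CO2 in DMEM with 10% FBS, penicillin-streptomycin and 20mM glutamine; compounds at 30μM for 6 hours. Total RNA extracted with Trizol; 2 μg reverse-transcribed to cDNA; FAS transcript quantified by real-time qPCR with cyclophilin B as invariant control. Three independent samples averaged; compared with DMSO.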

The subject of data set [5] is HepG2. Briefly: Inhibition of HMGCR gene expression in human HepG2 cells after 6 hrs by measuring mRNA level of HMGCR using quantitative RT-PCR. The data set is classed as functional, cell-based. A digest of the protocol:
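HepG2 cells cultured in DMEM plus 10% FBS, penicillin-streptomycin, 20mM glutamine (37°C, 5% CO2), exposed to a series of concentrations for 6 hours. HMGCR mRNA measured by qRT-PCR: Trizol RNA extraction, 2 μg RNA converted to cDNA, real-time PCR normalized to cyclophilin B.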

The species named for a further data set is Mus musculus. Briefly: Toxicity in mouse. As to conditions: in vivo. The data set is classed as organism-based.

The source made the active and inactive calls. The calls are words filed in the database; no cut-off is given here.

On to `CC1(C)OB(c2ccc(C=Cc3ccc(O)cc3)cc2)OC1(C)C` (mixture of isomers), for which the Activity entry in the data set on HepG2 [1] and in the data set listed under Mus musculus was “Non-toxic” in each case. Besides, the inhibition entry in the data set on FaO [2], in the data set on FaO [3] and in the data set with HepG2 [4] was “Active” each time. Moreover, in the data set on HepG2 [5], the inhibition entry is “Dose-dependent effect”.

As for `CC1(C)OB(c2ccc(C=Cc3cc(Cl)cc(Cl)c3)cc2)OC1(C)C` (mixture of isomers), in the data set on HepG2 [1], the Activity result is given as “Non-toxic”. For the same compound, the inhibition entry in the data set with HepG2 [4] was “Active”.

As to `COc1ccc(C=Cc2ccc(B3OC(C)(C)C(C)(C)O3)cc2)cc1` (mixture of isomers), the inhibition result in the data set with HepG2 [4] and with HepG2 [5] was “inactive” throughout.
